# Laboratory results taken from PMC5148670 (Journal of medicinal chemistry, 2016).
# Changes are numbered by the printed parent chain. Where two headings read alike, the source gives them in different places.
# Legend:
# SETD8 [1] = molecular target: T1, SETD8 (Homo sapiens, UniProt Q9NQR1); test: SETD8 scintillation proximity assay; format: biochemical
# T1 sequence (Q9NQR1 232-393): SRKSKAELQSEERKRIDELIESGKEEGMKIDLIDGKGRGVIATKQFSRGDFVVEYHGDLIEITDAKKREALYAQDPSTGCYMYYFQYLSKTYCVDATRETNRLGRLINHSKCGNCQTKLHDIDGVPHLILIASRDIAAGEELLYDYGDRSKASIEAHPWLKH
# SETD8 [2] = molecular target: T1, SETD8; test: Mass spectrometry of covalent modification, wild-type SETD8; format: binding; conditions: for covalent adduct formation by MS: purified SETD8 with full SET domain, 3 hours incubation
# Outline: (§1)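 Catalytic domain of SETD8 (wild type, C311S or C343S; the C311S protein carried a His tag) at 7 μM was incubated with 20–200 μM test compound in water for over 3 h. Samples were analysed by electrospray LC/MS time-of-flight to detect covalent adducts. Masses of each protein without compound were recorded as controls.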
# C311S mutant of SETD8 = molecular target: T2, C311S mutant of SETD8 (Homo sapiens, UniProt Q9NQR1, C311S); test: Mass spectrometry of covalent modification, SETD8 C311S mutant; format: binding
# T2 sequence (Q9NQR1 232-393 C311S): T1 sequence (Q9NQR1 232-393) with C80S
# Outline: as §1
# C343S mutant of SETD8 = molecular target: T3, C343S mutant of SETD8 (Homo sapiens, UniProt Q9NQR1, C343S); test: Mass spectrometry of covalent modification, SETD8 C343S mutant; format: binding
# T3 sequence (Q9NQR1 232-393 C343S): T1 sequence (Q9NQR1 232-393) with C112S
# Outline: as §1
# PRC2 = PRC2 (Homo sapiens, UniProt Q15910); test: Mass spectrometry of covalent labeling, PRC2; format: binding
# SMYD2 = SMYD2 (Homo sapiens, UniProt Q9NRG4); test: Mass spectrometry of covalent labeling, SMYD2; format: binding
# SMYD3 = molecular target: T4, SMYD3 (Homo sapiens, UniProt Q9H7B4); test: Mass spectrometry of covalent labeling, SMYD3; format: binding
# T4 sequence (Q9H7B4 1-428): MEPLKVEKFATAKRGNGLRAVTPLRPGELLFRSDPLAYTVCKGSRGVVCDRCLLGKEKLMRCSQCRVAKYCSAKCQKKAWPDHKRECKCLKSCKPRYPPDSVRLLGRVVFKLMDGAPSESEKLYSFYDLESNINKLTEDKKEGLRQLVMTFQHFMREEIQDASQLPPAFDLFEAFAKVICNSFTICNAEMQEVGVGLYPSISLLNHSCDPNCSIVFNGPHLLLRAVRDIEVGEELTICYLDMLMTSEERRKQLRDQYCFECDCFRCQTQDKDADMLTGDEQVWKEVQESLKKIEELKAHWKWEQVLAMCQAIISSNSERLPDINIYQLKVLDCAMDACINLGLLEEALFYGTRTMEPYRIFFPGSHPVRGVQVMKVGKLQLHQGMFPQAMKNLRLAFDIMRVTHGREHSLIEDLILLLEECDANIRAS
# [3] = tested on: 28 other methyltransferases; test: Methyltransferase selectivity assays; format: biochemical
# [4] = tested on: H4K20me mark in HeLa cells; test: H4K20me mark in HeLa cells; format: cell-based; conditions: up to 10μM
# SETD8 [5] = molecular target: T1, SETD8; test: Residual enzymatic activity of the purified 3-SETD8 adduct; format: biochemical; conditions: purified monomer and dimer of 3-SETD8 adduct
# Outline: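 SETD8 was incubated with the covalent test compound until adduct formation was complete by MS. The adduct was purified by gel filtration, giving monomer and dimer forms that interconvert. Each form was then tested in the enzymatic assay and compared with wild-type SETD8.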
# SETD8 [6] = conditions: cited from earlier work
# Chain of SMYD2 (Q9NRG4 whole entry, species assumed): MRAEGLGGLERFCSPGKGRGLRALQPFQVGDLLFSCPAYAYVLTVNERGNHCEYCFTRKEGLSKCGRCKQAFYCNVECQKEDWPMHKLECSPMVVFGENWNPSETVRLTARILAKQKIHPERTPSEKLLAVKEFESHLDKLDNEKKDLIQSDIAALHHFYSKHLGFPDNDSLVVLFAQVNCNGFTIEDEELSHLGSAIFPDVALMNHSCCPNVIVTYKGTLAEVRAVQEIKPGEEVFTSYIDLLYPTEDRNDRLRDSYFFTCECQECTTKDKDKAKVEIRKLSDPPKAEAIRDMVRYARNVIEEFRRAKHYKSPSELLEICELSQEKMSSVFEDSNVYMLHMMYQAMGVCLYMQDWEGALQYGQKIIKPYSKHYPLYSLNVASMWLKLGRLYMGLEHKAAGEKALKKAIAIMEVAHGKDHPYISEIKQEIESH
# Chain of PRC2 (Q15910 whole entry): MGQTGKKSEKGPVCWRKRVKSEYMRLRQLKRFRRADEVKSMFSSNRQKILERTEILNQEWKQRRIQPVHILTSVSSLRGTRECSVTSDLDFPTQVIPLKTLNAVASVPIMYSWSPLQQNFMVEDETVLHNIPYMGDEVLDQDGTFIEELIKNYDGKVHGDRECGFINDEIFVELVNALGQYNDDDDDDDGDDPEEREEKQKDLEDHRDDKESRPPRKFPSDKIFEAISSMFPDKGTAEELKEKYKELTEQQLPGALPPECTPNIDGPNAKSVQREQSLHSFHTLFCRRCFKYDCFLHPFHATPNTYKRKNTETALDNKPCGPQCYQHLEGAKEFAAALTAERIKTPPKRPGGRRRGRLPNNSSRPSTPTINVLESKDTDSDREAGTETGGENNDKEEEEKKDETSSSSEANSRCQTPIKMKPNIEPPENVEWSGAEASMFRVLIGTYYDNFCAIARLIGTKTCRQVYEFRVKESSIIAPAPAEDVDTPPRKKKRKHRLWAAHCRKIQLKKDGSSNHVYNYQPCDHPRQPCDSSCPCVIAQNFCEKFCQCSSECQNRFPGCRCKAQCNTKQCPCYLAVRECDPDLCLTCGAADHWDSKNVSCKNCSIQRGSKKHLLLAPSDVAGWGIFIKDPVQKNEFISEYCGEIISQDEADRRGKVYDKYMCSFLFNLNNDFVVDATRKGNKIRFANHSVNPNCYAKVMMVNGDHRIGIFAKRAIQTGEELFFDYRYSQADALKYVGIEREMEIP
# Chain of PRC2 (O75530 whole entry partner): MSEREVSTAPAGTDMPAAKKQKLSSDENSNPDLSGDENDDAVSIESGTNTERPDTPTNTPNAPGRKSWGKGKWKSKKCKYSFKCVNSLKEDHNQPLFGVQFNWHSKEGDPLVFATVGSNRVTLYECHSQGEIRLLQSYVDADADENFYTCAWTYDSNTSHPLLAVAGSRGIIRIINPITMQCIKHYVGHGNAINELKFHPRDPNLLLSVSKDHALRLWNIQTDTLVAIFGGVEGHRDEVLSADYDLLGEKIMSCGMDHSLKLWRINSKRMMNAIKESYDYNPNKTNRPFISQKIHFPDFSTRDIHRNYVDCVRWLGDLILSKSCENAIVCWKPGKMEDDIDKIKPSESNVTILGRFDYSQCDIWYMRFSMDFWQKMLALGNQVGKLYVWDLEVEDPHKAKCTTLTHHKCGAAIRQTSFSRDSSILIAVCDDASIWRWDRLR
# Chain of PRC2 (Q15022 whole entry partner): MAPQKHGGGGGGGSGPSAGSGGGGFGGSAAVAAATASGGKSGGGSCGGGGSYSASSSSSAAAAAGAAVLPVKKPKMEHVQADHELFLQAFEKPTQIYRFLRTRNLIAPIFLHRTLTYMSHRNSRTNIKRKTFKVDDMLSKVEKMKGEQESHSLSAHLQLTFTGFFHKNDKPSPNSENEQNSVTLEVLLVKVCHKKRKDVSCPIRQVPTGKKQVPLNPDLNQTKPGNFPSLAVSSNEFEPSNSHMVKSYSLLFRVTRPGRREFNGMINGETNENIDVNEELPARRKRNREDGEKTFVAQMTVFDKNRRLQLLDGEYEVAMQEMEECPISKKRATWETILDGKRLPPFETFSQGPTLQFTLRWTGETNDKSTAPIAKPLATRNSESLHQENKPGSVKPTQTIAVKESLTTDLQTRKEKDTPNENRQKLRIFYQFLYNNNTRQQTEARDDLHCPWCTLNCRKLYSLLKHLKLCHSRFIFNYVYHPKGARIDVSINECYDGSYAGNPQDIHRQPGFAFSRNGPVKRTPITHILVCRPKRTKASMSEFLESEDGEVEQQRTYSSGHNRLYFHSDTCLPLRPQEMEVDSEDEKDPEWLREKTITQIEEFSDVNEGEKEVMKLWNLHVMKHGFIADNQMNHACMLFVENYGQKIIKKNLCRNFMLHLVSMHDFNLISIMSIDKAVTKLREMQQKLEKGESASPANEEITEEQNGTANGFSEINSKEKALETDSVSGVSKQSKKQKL
Molecule,"Hillslope (SETD8 [1]; incubation with SETD8 for 1 or 5 hours, both incubation times)",covalent modification of SETD8 in presence of glutathione (SETD8 [2]; 5 mM glutathione (GSH)),covalent adduct formation by MS (SETD8 [2]),covalent adduct formation by MS (C311S mutant of SETD8),covalent adduct formation by MS (C343S mutant of SETD8),labeling by MS analysis (PRC2),labeling by MS analysis (SMYD2),labeling by MS analysis (SMYD3),selectivity for SETD8 over other methyltransferases [3],selectivity for SETD8 over other methyltransferases ([3]; listed as MS453),reduction in the H4K20me mark [4],enzymatic activity retained by adduct relative to wild-type SETD8 (SETD8 [5]),activity in the SETD8 biochemical assay (SETD8 [1]),mechanism of action (SETD8 [6]),IC50 (SETD8 [6]; read-out: potency in vitro)
"C=CC(=O)NCCCNc1nc(N2CCCC2)nc2cc(OC)c(OC)cc12 [compound 3, N-(3-((6,7-Dimethoxy-2-(pyrrolidin-1-yl)quinazolin-4-yl)amino)propyl)acrylamide]",1.2,not affected,efficiently forms a single-modified covalent adduct,did not form an adduct,formed a single-modified adduct,no labeling,no labeling,no labeling,selective for SETD8 over 30 other methyltransferases,selective for SETD8 against 28 other methyltransferases,did not observe significant reduction,about 10%,–,–,–
"C=CC(=O)NCCCN(C)c1nc(N2CCCC2)nc2cc(OC)c(OC)cc12 [compound 4, N-(3-((6,7-Dimethoxy-2-(pyrrolidin-1-yl)quinazolin-4-yl)(methyl)amino)propyl)acrylamide]",–,–,did not covalently modify SETD8,–,–,–,–,–,–,–,–,–,inactive,–,–
nauhoic acid A,–,–,–,–,–,–,–,–,–,–,–,–,–,SAM-competitive,6.5 µM
